Screening results from PubChem.
Shown are actives, neighbours in structure and some others; about 2.3% of the full set was active somewhere.
TRPC4 agonist: opens the mouse TRPC4 cation channel; Q9QUQ5; HEK293 TRPC4beta/mu-opioid, Fluo4 calcium fluorescence; stronger effect = higher value; B-score at 10 µM; 310,000 compounds, 0.49% hits; AID 2237;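 active means B-score above 5 SD of library B-scores, and initial fluorescence ratio not above library mean plus 5 SD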;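 further: positive B-score marks a calcium rise read as TRPC4 activation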
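System: HEK293 cells stably co-expressing mouse TRPC4beta and mu-opioid receptor; Schedule: Fluo4 dye loading 45 min at room temperature, 110 s recording; Detection: Fluo4 fluorescence, kinetic; Evaluation: B-scored integrated calcium fluorescence ratio; Controls: buffer (low) and maximal DAMGO (high).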
TRPC4 inh: inhibitors of mouse TRPC4 channel; Q9QUQ5; B-score at 10 µM; 300,000 compounds, 0.39% hits; AID 2247; HEK293 TRPC4beta/mu-opioid, DAMGO-evoked Fluo4 calcium flux; stronger effect = lower value;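 active means B-score over 3 SD under the library average, no early fluorescence shift, positive overall ratio signal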
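material = TRPC4beta/mu-opioid receptor HEK293 cell line | probe or stimulus = sequential submaximal and maximal DAMGO stimulation | compound dosing = one concentration per compound | measured by = Fluo4 Ca2+ flux fluorescence | evaluation = integrated fluorescence ratio relative to baseline, converted to per-well B score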
TRPC4 potent: TRPC4 (mouse) allosteric potentiation; 310,000 compounds, 0.42% hits; AID 2227; B-score at 10 µM; HEK293 TRPC4beta/mu-opioid, DAMGO EC20, Fluo-4 Ca2+ flux; stronger effect = higher value;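 active means B-score of calcium response area above 5 SD of library B-scores, with initial fluorescence ratio within 5 SD of library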
TRPC6 activator: activators of mouse TRPC6 channel. Q61143. HEK293-TRPC6 membrane potential dye fluorescence; stronger effect = higher value. B-score at 10 µM. 310,000 compounds, 0.13% hits. AID 2550;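 active means B-score of the integrated fluorescence ratio above library mean plus 3 SD, and starting fluorescence ratio within library mean plus 5 SD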;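 further: higher score means more depolarization so channel activation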
Target sequence (Q61143 whole entry, looked up): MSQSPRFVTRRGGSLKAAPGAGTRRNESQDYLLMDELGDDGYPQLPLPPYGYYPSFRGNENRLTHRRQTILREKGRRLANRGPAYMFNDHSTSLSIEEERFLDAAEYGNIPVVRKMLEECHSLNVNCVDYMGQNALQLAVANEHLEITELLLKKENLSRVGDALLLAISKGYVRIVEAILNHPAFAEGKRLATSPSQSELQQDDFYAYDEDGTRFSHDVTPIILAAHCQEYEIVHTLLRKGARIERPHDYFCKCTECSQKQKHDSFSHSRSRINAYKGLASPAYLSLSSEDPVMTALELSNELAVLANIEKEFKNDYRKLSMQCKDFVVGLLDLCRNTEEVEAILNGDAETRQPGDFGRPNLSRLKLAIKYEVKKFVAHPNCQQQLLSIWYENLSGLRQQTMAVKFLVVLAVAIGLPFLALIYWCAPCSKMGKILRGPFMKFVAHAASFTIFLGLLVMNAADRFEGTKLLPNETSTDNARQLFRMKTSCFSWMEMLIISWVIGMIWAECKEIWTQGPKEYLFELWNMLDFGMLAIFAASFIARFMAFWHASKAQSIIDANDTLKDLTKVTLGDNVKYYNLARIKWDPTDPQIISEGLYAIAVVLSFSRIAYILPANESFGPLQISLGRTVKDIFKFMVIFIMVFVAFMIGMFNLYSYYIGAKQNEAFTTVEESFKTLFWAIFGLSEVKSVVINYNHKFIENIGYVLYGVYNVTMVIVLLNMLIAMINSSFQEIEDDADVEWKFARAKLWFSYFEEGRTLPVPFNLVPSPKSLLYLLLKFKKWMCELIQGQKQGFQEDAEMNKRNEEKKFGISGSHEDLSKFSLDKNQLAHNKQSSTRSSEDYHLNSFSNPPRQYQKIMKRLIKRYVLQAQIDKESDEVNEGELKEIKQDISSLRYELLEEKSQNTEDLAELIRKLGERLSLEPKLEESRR
TRPC6 inh: blocks the mouse TRPC6 cation channel; Q61143; HEK293-TRPC6, membrane potential dye, ACh-evoked depolarization; stronger effect = lower value; B-score at 10 µM; 310,000 compounds, 1.1% hits; AID 2553;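 active means B-score under library mean minus 3 SD, initial fluorescence not abnormally high, positive integrated signal ratio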;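 further: B-score derived from integrated fluorescence ratio over the kinetic read; more negative B-score means stronger inhibition of depolarization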
TRPC4 spec 2: second selectivity test of TRPC6 inhibitors: effect on mouse TRPC4; inhibition, % at 10 µM; shares compounds with TRPC6 inh; HEK293 TRPC4/MOR, membrane potential dye fluorescence; channel activated by saturating DAMGO dose; 920 compounds, 42% hits;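 active means compounds whose fluorescence signal differed from control wells by over 3 SD, either direction, in both duplicate plates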
TRPC4 spec: tests whether TRPC6 inhibitors also affect mouse TRPC4; shares compounds with TRPC6 inh; HEK293 TRPC4/mu-opioid, membrane potential fluorescence; activity change, negative = inhibition, % at 10 µM; 920 compounds, 61% hits;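 active means rise or fall in signal beyond 3 SD of buffer-only wells in both replicate plates, either sign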;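 further: integrated kinetic ratio of fluorescence range over baseline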
HEK293 MPD ctr 2-1: second counter-screen for TRPC6 inhibitors: parental HEK293 cells | shares compounds with TRPC6 inh | parental HEK293 membrane potential dye fluorescence; maximal acetylcholine challenge after compound addition | signal change vs control, % at 10 µM | 920 compounds, 31% hits;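 active means membrane potential signal moving either way by over 3 SD of the maximum-effect control, in both duplicate plates, meaning non-specific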
HEK293 MPD ctr-1: parental HEK293 nonspecific activity of TRPC6 inhibitors. shares compounds with TRPC6 inh. parental HEK293 membrane potential dye fluorescence. membrane potential signal change, % at 10 µM. 920 compounds, 60% hits. AID 2780;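 active means membrane potential signal shifting up or down by more than 3 SD of buffer-only wells, on both duplicate plates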
HEK293 MPD ctr-2: counter-screen for TRPC6 modulators: effect in parental HEK293 cells. membrane potential signal change, % at 10 µM. shares compounds with TRPC6 inh. 2,400 compounds, 51% hits. AID 488924. membrane potential dye fluorescence;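 active means membrane potential signal moves up or down beyond 5 SD from buffer-only wells, on both duplicate plates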
HEK293 MPD ctr 2-2: second check of TRPC6 modulator effects in parental HEK293 cells | inhibition, % at 10 µM | 2,400 compounds, 14% hits | shares compounds with TRPC6 inh | membrane potential dye fluorescence; after compound, maximal acetylcholine stimulation;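 active means membrane potential signal drops by more than 5 SD from the mean control signal, in both duplicate plates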
TRPC4 ctr mod: selectivity of TRPC6 modulators against mouse TRPC4 | shares compounds with TRPC6 inh | HEK293 TRPC4/mu-opioid, membrane potential fluorescence | percent change from control (negative = decrease, positive = increase), % at 10 µM | 2,400 compounds, 69% hits;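 active means membrane potential signal moved up or down beyond 5 SD of buffer control wells, in both duplicate plates, actives on both sides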
TRPC4/MOR inh 2: second selectivity test of TRPC6 modulators against mouse TRPC4; shares compounds with TRPC6 inh; HEK293 TRPC4/mu-opioid, membrane potential dye fluorescence; stimulated with maximal-effect DAMGO; inhibition, % at 10 µM; 2,400 compounds, 55% hits; AID 488928;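 active means drop in membrane potential signal beyond 5 SD of the control wells in both duplicate plates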;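 further: TRPC4 counter screen for TRPC6 hits run under conditions tuned for TRPC6 not TRPC4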
TRPC6 inh conf: mouse TRPC6 inhibitor confirmation; shares compounds with TRPC6 inh; HEK293-TRPC6, membrane potential dye, ACh-evoked depolarization; inhibition, % at 10 µM; 3,300 compounds, 43% hits;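 active means fluorescence ratio falls more than 5 SD below the full-stimulation control mean, in both duplicate runs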;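 further: integrated fluorescence ratio of peak minus minimum over baseline after agonist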
TRPC6 act confirm: confirmation of mouse TRPC6 activators. AID 488961. shares compounds with TRPC6 inh. HEK293-TRPC6 membrane potential dye fluorescence, FDSS. 2,800 compounds, 11% hits. activation, % at 10 µM;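 active means ratio signal rise beyond 5 SD above unstimulated control wells' mean, seen in both duplicate runs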
Hits are given with their value; n = inactive; x = no result shown; + = active, no number.

SMILES	TRPC4 agonist	TRPC4 inh	TRPC4 potent	TRPC6 activator	TRPC6 inh	HEK293 MPD ctr-2	HEK293 MPD ctr 2-2	TRPC4 ctr mod	TRPC4/MOR inh 2	TRPC6 inh conf	TRPC6 act confirm	others
CCN1CCN(c2cc(C)c3cc(NC(=O)c4ccc(Br)o4)ccc3n2)CC1	n	-6	n	n	-5.45	n	n	-11.5%	42.5%	n	n
CNS(=O)(=O)c1cccc(C(=O)OCc2cc(=O)oc3c(C)c(O)ccc23)c1	n	n	n	n	-6.3	n	n	n	54%	n	n
CCn1cnc2c(oc3ccccc32)c1=O	n	n	n	n	n	x	x	x	x	x	x
CN1CCCC(OC(=O)c2ccccc2F)C1 (stereo not given)	n	n	n	n	n	x	x	x	x	x	x
CCOCCN1CCN(C2c3ccccc3CSc3ccccc32)CC1 (stereo not given)	n	n	n	n	-8.3	x	x	x	x	n	x	TRPC4 spec 2=72%;TRPC4 spec=18%;HEK293 MPD ctr 2-1=n;HEK293 MPD ctr-1=9.5%
CC(O)[C@H]1CNCCN1CCc1cc(C(F)(F)F)cc(C(F)(F)F)c1 (stereo not given in full)	n	n	n	n	n	x	x	x	x	x	x
FC(F)(F)c1cc(CCN2CCNC[C@@H]2Cc2ccccc2)cc(C(F)(F)F)c1	n	n	n	n	-5.6	n	n	n	48%	n	n
Cc1ccc(N=Cc2cc(Br)cc(Cl)c2O)cc1	n	n	n	n	n	x	x	x	x	x	x
CCCN1C=CC(=CC=C(C#N)C#N)C=C1	n	n	n	n	n	x	x	x	x	x	x
COc1ccc(NC(=O)c2ccccc2Oc2ccccc2)cc1	n	n	n	n	n	x	x	x	x	x	x
Fc1ccccc1N1CCN(C2CCN(Cc3c[nH]c4ccccc34)CC2)CC1	n	n	n	n	-5.2	148%	n	19%	58%	n	x
Cc1cc(Cl)ccc1C(=O)C1CCCN(C(=O)c2cscn2)C1 (stereo not given)	n	n	n	n	n	x	x	x	x	x	x
CN1CCc2c(c3ccccc3n2Cc2ccccc2)C1	n	n	n	n	-5.4	141%	n	18%	64%	n	x
Cc1cccn2c(=O)c3cc(C(=O)NCCN4CCOCC4)c(=N)n(CCCN4CCOCC4)c3nc12	n	n	n	n	-5	189%	164%	32%	46%	61%	x
COc1ccc(C(C(=O)NCCC(C)C)N(CCN2CCOCC2)C(=O)Cn2nnc3ccccc32)c(OC)c1 (stereo not given)	n	n	n	28	n	484%	n	86%	n	n	298%
Nc1c2c(nc3ccn(Cc4ccccc4)c(=O)c13)CCC2	n	n	n	n	-7.45	x	x	x	x	73.0%	n	TRPC4 spec 2=71.5%;TRPC4 spec=-22.5%;HEK293 MPD ctr 2-1=-10.5%;HEK293 MPD ctr-1=-353.0%
CCCCN(CCCNC(=O)CN1C(=O)COc2ccc(S(=O)(=O)N3CCC(C)CC3)cc21)Cc1ccccc1	n	n	n	n	n	x	x	x	x	x	x
CCCCCCN1C=CC=C/C1=C/C=C(C#N)C#N	n	n	n	26	n	370%	n	102%	n	n	118%
COC(C[C@@H](O)[C@@H](C)[C@H](O)COCc1ccccc1)OC	n	n	n	n	n	x	x	x	x	x	x
CCOCCCNC(=O)CCCOc1ccccc1	n	n	n	n	-5.5	n	n	n	n	n	n
C=COCCNC(=S)N1CCOCCOCCN(C(=S)NCCOC=C)CCOCC1	n	n	n	n	-5	n	n	n	40%	n	n
O=C(C1CCCN1S(=O)(=O)c1cccc2nsnc12)N1CCCCCC1 (stereo not given)	n	n	n	n	n	x	x	x	x	x	x
N#C/C(=C/c1ccc(N2CCOCC2)o1)C(=O)Nc1ccccc1	n	n	n	50.4	n	+	+	133.5%	n	x	321.5%
CCCN1CNc2c(c(=O)[nH]c(=S)n2CCc2ccc(OC)c(OC)c2)C1	n	n	n	n	n	x	x	x	x	x	x
CCOC(=O)CSc1nc2c(sc(=S)n2-c2ccccc2OC)c(=O)n1-c1ccccc1OC	n	n	n	n	n	x	x	x	x	x	x
SMILES	TRPC4 agonist	TRPC4 inh	TRPC4 potent	TRPC6 activator	TRPC6 inh	HEK293 MPD ctr-2	HEK293 MPD ctr 2-2	TRPC4 ctr mod	TRPC4/MOR inh 2	TRPC6 inh conf	TRPC6 act confirm	others
Cn1c(=O)c(Nc2ccc(O)cc2)c2c3c(cccc31)C(=O)c1ccccc1-2	n	n	n	n	-6	n	n	-27%	59%	n	n
CN(Cc1ccccc1F)C(=O)CN1c2cccc3cccc(c23)S1(=O)=O	n	n	n	n	n	x	x	x	x	x	x
COc1ccc(S(=O)(=O)N2CC(=O)Nc3ccccc32)cc1	n	n	n	n	n	x	x	x	x	x	x
CN(C)c1ccc(C(=O)N/N=C/c2ccccn2)cc1	n	n	n	n	-6.6	-159%	n	-28%	36%	n	n
CCOc1ccc(CN2C(=O)CC(=O)N(S(=O)(=O)c3ccc(OCC)cc3)C2=O)cc1	n	n	n	n	n	x	x	x	x	x	x
COc1cc([N+](=O)[O-])ccc1-c1ccc(/C=N\n2cnnc2)o1	n	n	n	n	-9.29	n	n	-61.0%	39.0%	n	n
Brc1ccc(/C=N/Nc2ccc3ccccc3n2)cc1	n	n	n	n	n	x	x	x	x	x	x
COc1ccc(/C=N/Nc2nc(N3CCCC3)nc(N3CCCC3)n2)cc1O	n	n	n	n	-5.5	n	n	n	n	n	n
CCOC(=O)N1CCN(S(=O)(=O)c2ccc(C(=O)N(CCCN(C)C)c3nc4cc(OC)ccc4s3)cc2)CC1	n	n	n	n	-5.6	n	n	-25%	81%	73%	n
CCn1c2ccc(F)cc2c2nnc(SCCN3CCCCC3)nc21	n	n	n	n	-5.8	-78%	n	36%	80%	n	n
O=C(N/N=C/c1cc(Br)cc(Br)c1O)c1cccc(S(=O)(=O)N2CCOCC2)c1	n	n	n	n	-5.7	n	n	26%	n	n	n
Cc1nc2cc(CO)ccc2n1C	n	n	n	n	n	x	x	x	x	x	x
CCn1c(C)[n+](Cc2ccccc2)c2ccc(Cl)cc21	n	n	n	n	n	x	x	x	x	x	x
